Data reported in ChEMBL document CHEMBL1127087, “Synthesis and structure-activity relationships of 3,5-disubstituted 4,5-dihydro-6H-imidazo[1,5-a][1,4]benzodiazepin-6-ones at diazepam-sensitive and diazepam-insensitive benzodiazepine receptors” (J Med Chem, 1993).

Legend:
[1] = target: GABA-A receptor; anion channel; experiment: Displacement of [3H]flunitrazepam from diazepam-sensitive GABA-A benzodiazepine receptor of rat cortical membrane
In short: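 Washed rat cerebral cortex membranes (adult male Sprague-Dawley) in Tris-citrate pH 7.4 with NaCl. [3H]flunitrazepam at about 1 nM final, 2 h at 4 °C, then filtration. Six to eight inhibitor concentrations were used; IC50 came from a sigmoid fit. Three determinations, mean ± SEM.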

[2] = target: GABA-A receptor; anion channel; experiment: […] from diazepam-insensitive GABA-A benzodiazepine receptor of rat cerebellar membrane
[3] = Ratio between diazepam-insensitive (DI) site / diazepam-sensitive (DS) site
In short: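 Rat cerebellar membranes washed five times in 50 mM Tris-citrate pH 7.8 with NaCl. [3H]Ro 15-4513 at about 2 nM final, 60 min at 0–4 °C, then filtration. DS+DI binding was defined by Ro 15-1788 (10 μM) displacement and DI binding as the diazepam (10 μM)-insensitive part. 0.1 nM–1 μM inhibitor; Cheng-Prusoff Ki; duplicate assays, three experiments. Ratio is Ki DI/DS.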

[4] = target: GABA-A receptor; anion channel; experiment: […] from diazepam-sensitive GABA-A benzodiazepine receptor of rat cerebellar membrane

Row | Compound | IC50 [1] [nM] | Ratio [3] | other results
1 | CCOC(=O)c1ncn2c1CN(c1ccc(OC)cc1)C(=O)c1ccccc1-2 | > 1000 | – | –
2 | CCOC(=O)c1ncn2c1CN(Cc1ccccc1)C(=O)c1cc(Cl)ccc1-2 | 37.8 | 0.8 | Ki [2]: 1.4 nM
3 | C=CCN1Cc2c(C(=O)OCC)ncn2-c2ccccc2C1=O | 157 | – | –
4 | CCOC(=O)c1ncn2c1CN(Cc1ccccc1)C(=O)c1c(Cl)cccc1-2 | 2.4 | 51 | –
5 | CCOC(=O)c1ncn2c1CN(C)C(=O)c1c(Cl)cccc1-2 | – | 100 | –
6 | Cc1noc(-c2ncn3c2CN(Cc2ccccc2)C(=O)c2cc(Cl)ccc2-3)n1 | 338 | 1.3 | –
7 | CCOC(=O)c1ncn2c1CN(Cc1ccccc1)C(=O)c1ccccc1-2 | 9.3 | 75 | –
8 | CN1Cc2c(NC=O)ncn2-c2ccccc2C1=O | > 1000 | – | –
9 | CC(=O)Nc1ncn2c1CN(C)C(=O)c1ccccc1-2 | > 1000 | – | –
10 | Cc1nnc(-c2ncn3c2CN(Cc2ccccc2)C(=O)c2ccccc2-3)o1 | > 1000 | – | IC50 [2]: > 10000 nM
11 | CCOC(=O)c1ncn2c1CN(c1ccccc1)C(=O)c1ccccc1-2 | > 1000 | – | –
12 | Cc1noc(-c2ncn3c2CN(Cc2ccccc2)C(=O)c2c(Cl)cccc2-3)n1 | 15.3 | 101 | –
13 | Cc1ccc(S(=O)(=O)c2ncn3c2CN(C)C(=O)c2ccccc2-3)cc1 | > 1000 | – | –
14 | CCOC(=O)Nc1ncn2c1CN(C)C(=O)c1ccccc1-2 | > 1000 | – | –
15 | CN1Cc2c(C3=NCCO3)ncn2-c2ccccc2C1=O | 687 | – | –
16 | CN1Cc2c(N=C=S)ncn2-c2ccccc2C1=O | 739 | – | –
17 | CCOC(=O)c1ncn2c1CNC(=O)c1ccccc1-2 | 164 | – | –
18 | CCOC(=O)c1ncn2c1CN(C)C(=O)c1ccccc1-2 | – | 165 | –
19 | CCOC(=O)c1ncn2c1CN(Cc1ccc(OC)cc1OC)C(=O)c1ccccc1-2 | 23.2 | 24 | Ki [4]: 5.4 nM; Ki [2]: 127 nM
20 | Cc1noc(-c2ncn3c2CN(Cc2ccccc2)C(=O)c2ccccc2-3)n1 | 34.3 | – | IC50 [2]: > 10000 nM
21 | COC(=O)Nc1ncn2c1CN(C)C(=O)c1ccccc1-2 | > 1000 | – | –
22 | CCCN1Cc2c(C(=O)OCC)ncn2-c2ccccc2C1=O | 238 | – | –
23 | CCOC(=O)c1ncn2c1CN(CCc1ccccc1)C(=O)c1ccccc1-2 | 340 | – | –
